According to ChEMBL document CHEMBL3351972, “Indole-3-ethylsulfamoylphenylacrylamides: potent histone deacetylase inhibitors with anti-inflammatory activity” (Eur J Med Chem, 2014):
The source made the active and inactive calls. The rule behind the calls is not given here.

Legend:
RAW264.7 [1] = assay: Anti-inflammatory activity in LPS-stimulated mouse RAW264.7 cells assessed as suppression of COX2 protein expression at 0.01 to 1 uM pre-incubated for 30 mins before LPS stimulation for 24 hrs by Western blotting method; type: functional, cell-based
Procedure, shortened: (§1)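 RAW 264.7 cells (1 × 10⁶/well) were pretreated with compound at 0.01–1 for 30 min, then stimulated with LPS (25 ng/mL) for 24 h. Whole-cell extracts were cleared at 17,000 g for 30 min at 4 °C, and protein was measured by Bradford. Blots were blocked in 5% milk/TBST, probed with primary antibody overnight at 4 °C, then HRP secondary (1:1000) 1 h RT. Data are mean ± SEM of three replicates, compared with the LPS-only group.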

RAW264.7 [2] = assay: Anti-inflammatory activity in LPS-stimulated mouse RAW264.7 cells assessed as suppression of PGE2 production pre-incubated for 1 hr before LPS stimulation for 24 hrs by enzyme immunoassay method; type: functional, cell-based
Procedure, shortened: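 RAW 264.7 cells (1 × 10⁶) were treated with or without compound for 1 h, then stimulated with LPS (25 ng/mL) for 24 h at 37 °C. PGE₂ in culture supernatants was measured by EIA kit.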

RAW264.7 [3] = assay: Anti-inflammatory activity in LPS-stimulated mouse RAW264.7 cells assessed as suppression of nitric oxide production pre-incubated for 1 hr before LPS stimulation for 24 hrs by Griess reagent based assay; type: functional, cell-based
Procedure, shortened: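 Nitrite concentration was quantified against a standard dilution series of sodium nitrite.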

RAW264.7 [4] = assay: Anti-inflammatory activity in LPS-stimulated mouse RAW264.7 cells assessed as suppression of TNFalpha production pre-incubated for 1 hr before LPS stimulation for 24 hrs by ELISA method; type: functional, cell-based
Procedure, shortened: (§2)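 IL-6 and TNF-α were measured by ELISA. RAW 264.7 cells (1 × 10⁶) were plated and pretreated with or without compound for 1 h, then stimulated with LPS (25 ng/mL) for 24 h at 37 °C.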

RAW264.7 [5] = assay: Toxicity against mouse RAW264.7 cells assessed as reduction in cell viability at 0.01 to 1 uM incubated for 24 hrs by MTT assay; type: cell-based; conditions: raw264.7, 24 h
Procedure, shortened: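 Macrophages were exposed to compound at 0.01–1 for 24 h. Viability was then assessed by MTT assay.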

[6] = target: Transcription factor p65 (Mus musculus) (UniProt Q04207); assay: Inhibition of p65 phosphorylation in LPS-stimulated mouse RAW264.7 cells at 0.01 to 1 uM pre-incubated for 30 mins before LPS stimulation for 24 hrs by Western blotting method; type: cell-based; procedure, shortened: as §1
Chain of Transcription factor p65 (Mus musculus) (Q04207 whole entry): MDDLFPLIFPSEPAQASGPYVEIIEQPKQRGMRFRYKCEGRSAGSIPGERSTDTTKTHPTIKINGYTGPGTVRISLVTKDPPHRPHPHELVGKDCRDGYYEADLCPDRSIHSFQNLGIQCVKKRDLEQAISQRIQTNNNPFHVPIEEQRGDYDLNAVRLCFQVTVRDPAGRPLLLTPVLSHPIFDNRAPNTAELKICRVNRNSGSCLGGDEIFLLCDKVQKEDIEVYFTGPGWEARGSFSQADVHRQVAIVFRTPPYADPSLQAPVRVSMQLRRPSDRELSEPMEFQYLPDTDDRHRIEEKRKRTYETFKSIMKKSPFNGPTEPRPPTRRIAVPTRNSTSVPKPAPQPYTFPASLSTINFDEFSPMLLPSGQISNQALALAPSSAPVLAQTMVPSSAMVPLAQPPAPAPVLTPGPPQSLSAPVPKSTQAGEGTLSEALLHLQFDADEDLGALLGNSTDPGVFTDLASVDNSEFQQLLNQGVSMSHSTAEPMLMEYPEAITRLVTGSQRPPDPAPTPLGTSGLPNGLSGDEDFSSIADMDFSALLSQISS

Rattus norvegicus [7] = assay: Anti-inflammatory activity in Wistar rat model of carrageenan-induced edema assessed as reduction in right hind paw thickness at 20 mg/kg, po dosed 1 hour before carrageenan injection measured 3 hrs post carrageenan challenge by digital plethysmometry; type: functional, organism-based; design: dose 20 mg/kg
Procedure, shortened: (§3)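 Male Wistar rats (7 weeks) were randomised into eight groups. They were dosed orally 1 h before carrageenan: vehicle (1% carboxymethyl cellulose + 0.5% Tween 80), test suspensions at 20 mg/kg, or indomethacin as positive control at 1 mg/kg. Carrageenan (0.5% w/v in saline) was injected intradermally into the base of the right hind paw. Paw change was read at 3 h by digital caliper and plethysmometer.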

[8] = Retention time of the compound by HPLC method; type: physicochemical
Histone deacetylase = assay: Inhibition of HDAC in human HeLa cells nuclear extracts incubated for 30 mins by fluorescent assay; type: cell-free
RAW264.7 [9] = assay: Anti-inflammatory activity in LPS-stimulated mouse RAW264.7 cells assessed as suppression of iNOS protein expression at 0.01 to 1 uM pre-incubated for 30 mins before LPS stimulation for 24 hrs by Western blotting method; type: functional, cell-based; procedure, shortened: as §1
RAW264.7 [10] = assay: Inhibition of HDAC in mouse RAW264.7 cells assessed as increase in histone H3 acetylation at > 0.1 uM incubated for 24 hrs by Western blotting method
RAW264.7 [11] = assay: Anti-inflammatory activity in LPS-stimulated mouse RAW264.7 cells assessed as suppression of IL6 production pre-incubated for 1 hr before LPS stimulation for 24 hrs by ELISA method; type: functional, cell-based; procedure, shortened: as §2
Rattus norvegicus [12] = assay: Anti-inflammatory activity in Wistar rat model of carrageenan-induced edema assessed as reduction in right hind paw thickness at 1 mg/kg, po dosed 1 hour before carrageenan injection measured 3 hrs post carrageenan challenge by digital plethysmometry; type: functional, organism-based; design: dose 1 mg/kg; procedure, shortened: as §3

Row | Compound | inhibition (RAW264.7 [1]) | IC50 (RAW264.7 [2]) [nM] | IC50 (RAW264.7 [3]) [nM] | IC50 (RAW264.7 [4]) [nM] | Activity (RAW264.7 [5]) | inhibition [6] | inhibition (Rattus norvegicus [7]) | Retention_time [8] [min] | IC50 (Histone deacetylase) [nM] | inhibition (RAW264.7 [9]) | inhibition (RAW264.7 [10]) | IC50 (RAW264.7 [11]) [nM] | inhibition (Rattus norvegicus [12])
1 | Cc1[nH]c2ccccc2c1CCNS(=O)(=O)c1ccc(/C=C/C(=O)NO)cc1 | Active | 330 | 740 | 480 | Non-toxic | Dose-dependent effect | Active | 23.3 | 2.8 | Active | Active | 20 | 
2 | Cc1c(CCNS(=O)(=O)c2ccc(/C=C/C(=O)NO)cc2)c2ccccc2n1C | Active | 150 | 300 | 800 | Non-toxic | Dose-dependent effect | Active | 25.96 | 3.3 | Active | Active | 14 | 
3 | CCN(CC)CCn1c(C)c(CCNS(=O)(=O)c2ccc(/C=C/C(=O)NO)cc2)c2ccccc21 |  | 3100 | 3100 | 1500 |  |  |  | 16.67 | 7.3 |  |  | 0.14 | 
4 | O=C(/C=C/c1ccc(S(=O)(=O)N2CCc3c([nH]c4ccccc34)C2)cc1)NO |  | 7200 | 3700 | > 10000 |  |  |  | 25.18 | 43.9 |  |  | 31 | 
5 | CCN(CCc1c(C)[nH]c2ccccc12)S(=O)(=O)c1ccc(/C=C/C(=O)NO)cc1 |  | 2900 | 1200 | > 10000 |  |  |  | 27.17 | 29.6 |  |  | 5.9 | 
6 | Cc1[nH]c2ccccc2c1CCNS(=O)(=O)c1cccc(/C=C/C(=O)NO)c1 | Active | 320 | 360 | 1500 | Non-toxic | Dose-dependent effect | Active | 23.3 | 7.9 | Active | Active | 13 | 
7 | O=C(/C=C/c1ccc(S(=O)(=O)NCCc2c[nH]c3ccccc23)cc1)NO |  | 2200 | 740 | 1200 |  |  |  | 22.17 | 6.6 |  |  | 0.014 | 
8 | Cn1cc(CCNS(=O)(=O)c2ccc(/C=C/C(=O)NO)cc2)c2ccccc21 |  | 1500 | 290 | 620 |  |  |  | 24.21 | 5.7 |  |  | 32 | 
9 | Cc1[nH]c2ccccc2c1CCNS(=O)(=O)c1ccc(C(=O)NO)cc1 |  | > 10000 | > 10000 | > 10000 |  |  |  | 21.88 | 771.8 |  |  | 23.9 | 
10 | Cc1[nH]c2ccccc2c1CCN(C)S(=O)(=O)c1ccc(/C=C/C(=O)NO)cc1 |  | 2900 | 1000 | > 10000 |  |  |  | 25.51 | 47.4 |  |  | 5.5 | 
11 | Cc1[nH]c2ccccc2c1CCN(C(C)C)S(=O)(=O)c1ccc(/C=C/C(=O)NO)cc1 |  | 7400 | 1600 | > 10000 |  |  |  | 28.67 | 9.2 |  |  | 4.5 | 
12 | CCn1c(C)c(CCNS(=O)(=O)c2ccc(/C=C/C(=O)NO)cc2)c2ccccc21 | Active | 270 | 260 | 730 | Non-toxic | Dose-dependent effect | Active | 27.93 | 3.4 | Active | Active | 21 | 
13 | O=C(/C=C/c1cccc(S(=O)(=O)Nc2ccccc2)c1)NO [BELINOSTAT] |  | 8280 | 2200 | 4700 |  |  |  |  |  |  |  | 0.059 | 
14 | COc1ccc2c(c1)c(CC(=O)O)c(C)n2C(=O)c1ccc(Cl)cc1 |  |  |  |  |  |  |  |  |  |  |  |  | Active
